In the library only some 3% were active in any assay of this set; here they are far more common.
GRIN3A LBD mod – modulates the human NR3A ligand-binding domain | NR3A LBD differential scanning fluorimetry, Tm shift; 0% = protein alone, 100% = glycine-bound protein | Tm shift relative to glycine control, % at 25 µM | 340,000 tested, 2.5% active;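 active = melting temperature shift of at least 10% of the positive control shift, at one fixed dose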
aDG glyco act – increases alpha dystroglycan glycosylation; Pro5-aDG cells, alpha-DG glycosylation AlphaScreen (IIH6); 0% Pro5, 100% B10-LARGE cell signal; activation, % at 10 µM; 360,000 tested, 0.22% active;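 active = activation of at least 8% versus controls, or a plate z-score of at least 8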;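 also: Pro5 are CHO cells carrying HIG-tagged alpha-DG that lacks glycosylation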
GC-B act – GC-B (human) receptor activation; P20594; HEK293-GC-B cells, CNP EC30, cGMP TR-FRET; 0% at EC30 CNP, 100% saturating CNP; activation, % at 10 µM; 370,000 tested, 0.11% active; AID 1920062;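 active = activation at 10 µM reaching about 35% in either raw or pattern-adjusted values, limit read from the data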
Target sequence (P20594 whole entry, looked up): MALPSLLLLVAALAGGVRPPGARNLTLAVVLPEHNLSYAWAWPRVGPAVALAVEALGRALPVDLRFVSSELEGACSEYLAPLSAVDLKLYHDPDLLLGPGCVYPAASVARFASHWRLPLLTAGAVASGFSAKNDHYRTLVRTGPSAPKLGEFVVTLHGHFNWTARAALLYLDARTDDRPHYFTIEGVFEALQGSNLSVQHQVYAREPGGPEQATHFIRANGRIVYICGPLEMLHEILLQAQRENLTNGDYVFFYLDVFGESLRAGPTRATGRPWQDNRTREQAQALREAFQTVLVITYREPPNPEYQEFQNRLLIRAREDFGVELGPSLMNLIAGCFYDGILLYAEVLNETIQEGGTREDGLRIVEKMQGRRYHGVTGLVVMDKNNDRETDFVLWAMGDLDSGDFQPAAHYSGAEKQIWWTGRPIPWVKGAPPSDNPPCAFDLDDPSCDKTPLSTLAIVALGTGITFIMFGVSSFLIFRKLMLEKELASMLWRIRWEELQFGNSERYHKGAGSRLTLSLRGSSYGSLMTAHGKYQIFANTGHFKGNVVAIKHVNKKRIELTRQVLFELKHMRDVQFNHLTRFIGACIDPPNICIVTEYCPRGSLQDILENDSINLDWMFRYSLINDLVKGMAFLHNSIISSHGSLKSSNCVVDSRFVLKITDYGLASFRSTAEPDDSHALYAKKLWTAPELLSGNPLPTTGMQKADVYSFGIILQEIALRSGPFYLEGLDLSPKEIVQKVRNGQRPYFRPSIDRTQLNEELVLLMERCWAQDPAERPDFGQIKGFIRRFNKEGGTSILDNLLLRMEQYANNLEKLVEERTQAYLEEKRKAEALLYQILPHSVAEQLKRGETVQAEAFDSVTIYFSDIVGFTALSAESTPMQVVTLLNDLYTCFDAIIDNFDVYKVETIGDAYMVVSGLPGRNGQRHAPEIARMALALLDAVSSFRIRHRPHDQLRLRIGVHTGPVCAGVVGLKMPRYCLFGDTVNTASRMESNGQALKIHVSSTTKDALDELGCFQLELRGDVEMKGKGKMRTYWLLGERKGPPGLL
NPR1 activator – GC-A (human) enzyme activation; activation, % at 10 µM; 370,000 tested, 0.14% active; AID 1671463; HEK293 GC-A cells, cGMP TR-FRET, EC30 ANP; 0% at EC30 ANP, 100% saturating ANP; in the data active = activation above about 40%
Lipid droplet – hepatic lipid droplet formation modulation | AML12 mouse hepatocytes, oleate lipid droplets, BODIPY imaging | 240,000 tested, 0.4% active | inhibition, % at 6.5 µM | AID 1656;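 active = lipid droplet intensity inhibited by at least 50%, with more than 500 cells counted; inconclusive = wells with under 300 cells, treated as cytotoxic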
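Test system: AML12 mouse liver cells; schedule: overnight exposure; technique: high-content imaging of BODIPY-stained droplets and DAPI nuclei; read-out: % inhibition of corrected integrated BODIPY droplet signal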
JMJD2C inh – human JMJD2C demethylase inhibition. Q9H3R0. GST-JMJD2C(1-420) H3K9me3 demethylation, DELFIA europium. inhibition, % at 2.35 µM. 330,000 tested, 0.069% active;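 active = more than half of a compound's replicate wells show inhibition beyond 50%, single wells judged on their own value; inconclusive = some, but no more than half, of replicates pass 50% inhibition; inactive = no replicate passes 50% inhibition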;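 also: signal counts dimethyl H3K9 product captured on neutravidin plate; 0% = median of DMSO wells and 100% = 0.3 times that DMSO median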
Active calls of the source: *; i = inactive; ? = inconclusive; . = no result shown.

SMILES | GRIN3A LBD mod | aDG glyco act | GC-B act | NPR1 activator | Lipid droplet | JMJD2C inh
O=C(Nc1ccncc1)Nc1cccc(Cl)c1 | 14* | 0 | -5 | -3 | -2 | -15
Cc1ccc(-c2ccc(SCC(=O)Nc3ccc4c(c3)OCCO4)nn2)cc1 | -6 | 0 | 1 | 6 | -31 | -26
O=C(N/N=C/c1cc(Br)cs1)c1ccccc1[N+](=O)[O-] | 2 | 0 | 2 | 6 | -1 | -5
CC(C)NC(=O)Cn1nnc(-c2ccccc2)c1COc1ccc2ccccc2c1 | . | 0 | 5 | -6 | . | .
CCOC(=O)CSc1nnc(Cc2ccccc2)n1-c1cccc(Cl)c1 | 733* | 0 | . | . | . | -5
CCN(Cc1ccccc1)C(=O)C1C2C=CC3(CN(Cc4ccccc4)C(=O)C13)O2 (stereo not drawn) | . | . | 2 | 1 | . | .
Cc1ccc(-c2nn(-c3ccccc3)cc2/C=C/C(=O)Nc2nccs2)cc1 | 24* | 0 | -4 | 0 | 24 | 2
CCNc1nc(Cl)nc(-c2cn(-c3ccccc3)c3ccccc23)n1 | 12* | 0 | -2 | -2 | 0 | -3
COC(=O)c1cccc(N2C(=O)C[C@](Sc3ccc(OC)cc3)(C(=O)N3CCOCC3)[C@H]2c2ccc(OC)cc2)c1 | . | . | -16 | -21 | . | .
O=C(Nc1ccc2c(c1)CCC2)c1ccc(F)cc1 | 3 | 0 | 3 | 3 | 2 | -13
COc1cc(NC(=O)c2cnn3c(C)cc(C)nc23)cc(OC)c1OC | . | . | -3 | 3 | . | .
COc1ccc(S(=O)(=O)c2nnn(-c3cccc(Cl)c3)c2N)cc1 | 19* | 0 | -5 | -5 | -7 | 3
Cc1ccc(-n2c(SCC(=O)NC3CCS(=O)(=O)C3)nc3ccccc3c2=O)c(C)c1 (stereo not drawn) | . | 0 | -2 | -1 | . | .
O=C(Nc1ccc2c(c1)oc1ccccc12)c1ccc2c(c1)OCO2 | 25* | 0 | -10 | 0 | -6 | -13
Cc1ccc(NC(=O)OC2CCC23CCCCC3)cc1 (stereo not drawn) | . | . | 2 | -1 | . | .
CSc1ccccc1C(=O)Nc1ccc(C)c(C)c1 | 2 | 0 | 0 | 6 | -8 | 102*
COCCCNC(=O)C[C@H]1C[C@@]2(C(=O)OC)C(=C[C@H](C3CCCC3)O[C@@H]2C)N(CCc2ccc(OC)c(OC)c2)C1=O | . | . | 4 | 1 | . | .
CCOC(=O)C1=C(c2ccccc2)NC(=S)NC1c1ccc(C)c([N+](=O)[O-])c1 (stereo not drawn) | -7 | 1 | 5 | -13 | -6 | -2
Cn1c(=O)c2c(ncn2CC(=O)N2CCN(c3ccc([N+](=O)[O-])cc3)CC2)n(C)c1=O | 18* | 0 | 6 | 0 | 3 | -3
COCCCN1C(=O)[C@H](CC(=O)NCc2ccccc2)[C@]2(C(=O)OC)CCCCC=C12 | . | . | 1 | 4 | . | .
COC(=O)c1ccc(CSc2nc3ccccc3c(=O)n2CC(C)C)o1 | 20* | 0 | 6 | 3 | . | -7
COc1ccc(-c2cn[nH]c2-c2ccc(OCc3ccc([N+](=O)[O-])cc3)cc2O)cc1OC | 15* | 0 | -8 | -3 | 15 | 62
COc1ccc(NC(=O)Nc2cccc(C(F)(F)F)c2)cn1 | 26* | 1 | -2 | -2 | 7 | i
CCCc1c(C(=O)N/N=C/c2ccc(OC)c(OCc3ccccc3)c2)nnn1-c1nonc1N | 37* | 1 | 6 | 4 | -4 | -17
Brc1ccc(OCc2ccccc2)c(CNCc2ccncc2)c1 | 11* | 0 | -14 | -19 | . | 6
SMILES | GRIN3A LBD mod | aDG glyco act | GC-B act | NPR1 activator | Lipid droplet | JMJD2C inh
CCOC(=O)Nc1ccc(C)cc1Br | -1 | 0 | 0 | 3 | . | 28
C/C(=N/NC(=O)c1ccoc1C)c1cccs1 | . | . | 5 | 5 | . | .
COc1ccc(-c2cc(=O)c3c(O)cc(O)cc3o2)cc1 | 0 | 0 | -5 | -4 | . | .
O=C(NCc1ccccc1Cl)C1CCC(CNS(=O)(=O)c2cccc3cccnc23)CC1 (stereo not drawn) | . | . | -2 | 0 | . | .
CCCOC(=O)c1ccc(NC(=O)/C=C/c2cccs2)cc1 | 28* | 1 | 1 | -1 | 80* | 0
CNC(=S)N(Cc1ccc(OC)cc1)C1CC(=O)N(c2ccc(OC)cc2)C1=O (stereo not drawn) | 18* | 0 | -1 | -1 | 17 | .
Cc1ccc(-c2[nH]nc3c2C(c2ccsc2)C(C#N)=C(N)O3)cc1 (stereo not drawn) | 12* | 0 | -20 | -40 | . | -4
Cc1cccc(CCNC(=O)c2ccc(Sc3ccccc3Cl)c([N+](=O)[O-])c2)c1 | . | . | -1 | 2 | . | .
COc1ccccc1NC(=O)c1ccc(NS(=O)(=O)c2cccc3cccnc23)cc1 | 18* | 0 | -19 | -41 | 7 | -11
O=C(NCCc1c[nH]c2ccccc12)OCc1cn(Cc2ccccc2Cl)nn1 | . | . | 3 | 1 | . | .
COc1cccc(CNC(=O)C2C3C=CC4(CN(Cc5ccccc5)C(=O)C24)O3)c1OC (stereo not drawn) | . | . | -3 | 5 | . | .
O=C(COc1ccccc1C(=O)O)Nc1nc2ccc([N+](=O)[O-])cc2s1 | 14* | 0 | 6 | 7 | -5 | 4
CCn1ncc(Br)c1C(=O)Nc1ccc(F)c([N+](=O)[O-])c1 | 1 | 2 | 35* | 28 | 35 | 5
CN(C)S(=O)(=O)c1ccc2nnn(OCC(=O)NC34CC5CC(CC(C5)C3)C4)c2c1 | 12* | 0 | 7 | -2 | -1 | 16
CCc1noc(C)c1C(=O)OCC(=O)N(C)c1c(N)n(Cc2ccccc2)c(=O)[nH]c1=O | -1 | 0 | 0 | 4 | . | 0
O=C(/C=C/c1cccs1)Nc1ccc([N+](=O)[O-])cc1 | 26* | 0 | -5 | 0 | 12 | 4
COc1ccc(C2CC(c3cccc(Br)c3)=NN2c2ccc(S(N)(=O)=O)cc2)cc1 (stereo not drawn) | 27* | 2 | 9 | 13 | . | .
Nc1nc2ncccc2cc1C(=O)c1c[nH]c2ccccc12 | . | . | 1 | -3 | . | .
CCCn1c(=N)n(CC(=O)c2ccc([N+](=O)[O-])cc2)c2ccccc21 | -7 | 1 | -2 | -1 | 17 | -7
CCCN(C(=O)C1CCCN(c2ncnc3c2nc2n3CCCCC2)C1)c1ccccc1C (stereo not drawn) | . | . | -6 | -6 | . | .
Cc1[nH]c2ccccc2c1CCCO | 1 | . | 0 | 4 | 30 | 5

Screening data deposited in PubChem BioAssay by several laboratories.
